Reference: BindingDB's records for doi:10.1016/j.bmc.2008.06.044 (University of Montreal, 2008)

Experiments:
[1] = Inhibition of recombinant galectin 1 in human O type red blood cells by hemagglutinination assay
[2] = Inhibition of recombinant galectin 3 in human O type red blood cells by hemagglutinination assay
[3] = biological target: Galectin-3 (Homo sapiens, UniProt P17931); assay: Inhibition of recombinant galectin 3 in human O type red blood cells by hemagglutinination assay
Summary of the method: (§1)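 Human type O erythrocytes were fixed with 3% glutaraldehyde in PBS containing 0.0025% NaN3, then used at 0.0025% final. Galectin at 1 µM was incubated with the RBCs, with or without a range of inhibitor concentrations, at 37 °C for 30 min. RBC aggregation was then scored, in triplicate.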

[4] = biological target: Galectin-1 (Homo sapiens, UniProt P09382); assay: Inhibition of recombinant galectin 1 in human O type red blood cells by hemagglutinination assay
Summary of the method: as §1

Galectin-1, sequence (P09382 whole entry): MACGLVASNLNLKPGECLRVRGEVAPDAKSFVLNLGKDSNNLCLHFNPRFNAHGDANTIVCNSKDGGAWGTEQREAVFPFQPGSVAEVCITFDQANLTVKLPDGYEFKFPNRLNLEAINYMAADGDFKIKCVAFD
Galectin-3, sequence (P17931 whole entry): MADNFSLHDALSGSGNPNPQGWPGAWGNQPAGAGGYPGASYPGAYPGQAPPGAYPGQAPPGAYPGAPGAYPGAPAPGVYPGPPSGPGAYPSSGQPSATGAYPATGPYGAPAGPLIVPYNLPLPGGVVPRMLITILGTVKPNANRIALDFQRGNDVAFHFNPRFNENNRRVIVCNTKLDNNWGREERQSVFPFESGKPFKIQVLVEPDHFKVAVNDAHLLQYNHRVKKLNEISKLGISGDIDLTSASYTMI

Row | IC50 [1] [mM] | IC50 [2] [mM] | IC50 [3] [mM] | IC50 [4] [mM] | SMILES
1 | > 5 | 5 | – | – | CC(=O)C[C@@H]1O[C@H](CO)[C@H](O)[C@H](O)[C@H]1O [1-((2S,3R,4R,5R,6R)-3,4,5-trihydroxy-6-(hydroxymethyl)-tetrahydro-2H-pyran-2-yl)propan-2-one]
2 | – | – | 50 | 50 | OC[C@H]1O[C@H](O)[C@H](O)[C@@H](O)[C@H]1O [GALACTOSE]
3 | 0.6 | 0.3 | – | – | OC[C@@H]1O[C@H](n2cc(CS[C@@H]3O[C@H](CO)[C@@H](O[C@@H]4O[C@H](CO)[C@H](O)[C@H](O)[C@H]4O)[C@H](O)[C@H]3O)nn2)[C@@H](O)[C@H](O)[C@@H]1O [(2S,3R,4S,5R,6R)-2-((2R,3S,4R,5R,6S)-4,5-dihydroxy-2-(hydroxymethyl)-6-((1-((2S,3S,4R,5S,6S)-3,4,5-trihydroxy-6-(hydroxymethyl)-tetrahydro-2H-pyran-2-yl)-1H-1,2,3-triazol-4-yl)methylthio)-tetrahydro-2H-pyran-3-yloxy)-6-(hydroxymethyl)-tetrahydro-2H-pyran-3,4,5-triol]
4 | 0.3 | 0.16 | – | – | OC[C@@H]1O[C@H](O[C@@H]2[C@@H](O)[C@H](O)[C@@H](n3cc(CS[C@@H]4O[C@H](CO)[C@@H](O[C@@H]5O[C@H](CO)[C@H](O)[C@H](O)[C@H]5O)[C@H](O)[C@H]4O)nn3)O[C@H]2CO)[C@@H](O)[C@H](O)[C@@H]1O [(2S,3R,4S,5R,6R)-2-((2R,3S,4R,5R,6S)-6-((1-((2S,3S,4S,5R,6S)-3,4-dihydroxy-6-(hydroxymethyl)-5-((2R,3S,4R,5S,6S)-3,4,5-trihydroxy-6-(hydroxymethyl)-tetrahydro-2H-pyran-2-yloxy)-tetrahydro-2H-pyran-2-yl)-1H-1,2,3-triazol-4-yl)methylthio)-4,5-dihydroxy-2-(hydroxymethyl)-tetrahydro-2H-pyran-3-yloxy)-6-(hydroxymethyl)-tetrahydro-2H-pyran-3,4,5-triol]
5 | > 5 | 5 | – | – | C=C(C[C@@H]1O[C@H](CO)[C@H](O)[C@H](O)[C@H]1O)c1ccc(OC)cc1 [(2R,3R,4R,5R,6S)-2-(hydroxymethyl)-6-(2-(4-methoxyphenyl)allyl)-tetrahydro-2H-pyran-3,4,5-triol]
6 | > 5 | > 5 | – | – | OC[C@H]1O[C@@H](C/C=C/c2ccccc2)[C@H](O)[C@@H](O)[C@H]1O [(2S,3R,4R,5R,6R)-2-cinnamyl-6-(hydroxymethyl)-tetrahydro-2H-pyran-3,4,5-triol]
7 | 5 | > 5 | – | – | OC[C@@H]1O[C@H](SCC#CC#CCS[C@@H]2O[C@H](CO)[C@H](O)[C@H](O)[C@H]2O)[C@@H](O)[C@@H](O)[C@@H]1O [Dimeric galactoside]
8 | 0.3 | 0.16 | – | – | OC[C@@H]1O[C@H](O[C@@H]2[C@@H](O)[C@H](O)[C@@H](SCC#CC#CCS[C@@H]3O[C@H](CO)[C@@H](O[C@@H]4O[C@H](CO)[C@H](O)[C@H](O)[C@H]4O)[C@H](O)[C@H]3O)O[C@H]2CO)[C@@H](O)[C@H](O)[C@@H]1O [(2S,3R,4S,5R,6R)-2-((2R,3S,4R,5R,6S)-6-(6-((2R,3S,4S,5R,6S)-3,4-dihydroxy-6-(hydroxymethyl)-5-((2R,3S,4R,5S,6S)-3,4,5-trihydroxy-6-(hydroxymethyl)-tetrahydro-2H-pyran-2-yloxy)-tetrahydro-2H-pyran-2-ylthio)hexa-2,4-diynylthio)-4,5-dihydroxy-2-(hydroxymethyl)-tetrahydro-2H-pyran-3-yloxy)-6-(hydroxymethyl)-tetrahydro-2H-pyran-3,4,5-triol]
9 | 5 | > 5 | – | – | OC[C@H]1O[C@@H](C/C=C/c2cccc(/C=C/C[C@@H]3O[C@H](CO)[C@H](O)[C@H](O)[C@H]3O)c2)[C@H](O)[C@@H](O)[C@H]1O [(2S,3R,4R,5R,6R)-2-((12S,14R,15R,16R,17R,E)-3-((E)-3-((2S,3R,4R,5R,6R)-3,4,5-trihydroxy-6-(hydroxymethyl)-tetrahydro-2H-pyran-2-yl)prop-1-enyl)cinnamyl)-6-(hydroxymethyl)-tetrahydro-2H-pyran-3,4,5-triol]
10 | 0.3 | 0.6 | – | – | OC[C@@H]1O[C@H](O[C@@H]2[C@@H](O)[C@H](O)[C@@H](n3cc(CS[C@@H]4O[C@H](CO)[C@H](O)[C@H](O)[C@H]4O)nn3)O[C@H]2CO)[C@@H](O)[C@H](O)[C@@H]1O [(2S,3R,4S,5R,6R)-2-((1-((2S,3S,4S,5R,6S)-3,4-dihydroxy-6-(hydroxymethyl)-5-((2R,3S,4R,5S,6S)-3,4,5-trihydroxy-6-(hydroxymethyl)-tetrahydro-2H-pyran-2-yloxy)-tetrahydro-2H-pyran-2-yl)-1H-1,2,3-triazol-4-yl)methylthio)-6-(hydroxymethyl)-tetrahydro-2H-pyran-3,4,5-triol]
11 | 5 | 5 | – | – | COC(=O)/C=C/C[C@@H]1O[C@H](CO)[C@H](O)[C@H](O)[C@H]1O [(E)-Methyl 4-(beta-D-galactopyranosyl)-but-2-enoate]
12 | > 5 | 2.5 | – | – | C#CCS[C@@H]1O[C@H](CO)[C@H](O)[C@H](O)[C@H]1O [(2R,3R,4S,5R,6S)-2-(hydroxymethyl)-6-(prop-2-ynylthio)-tetrahydro-2H-pyran-3,4,5-triol]
13 | 2.5 | > 5 | – | – | OC[C@@H]1O[C@H](SCC#Cc2ccc(C#CCS[C@@H]3O[C@H](CO)[C@H](O)[C@H](O)[C@H]3O)cc2)[C@@H](O)[C@H](O)[C@@H]1O [(2R,3S,4S,5R,6S)-2-(hydroxymethyl)-6-(3-(4-(3-((2R,3S,4R,5S,6S)-3,4,5-trihydroxy-6-(hydroxymethyl)-tetrahydro-2H-pyran-2-ylthio)prop-1-ynyl)phenyl)prop-2-ynylthio)-tetrahydro-2H-pyran-3,4,5-triol]
14 | 5 | > 5 | – | – | C=C(C[C@@H]1O[C@H](CO)[C@H](O)[C@H](O)[C@H]1O)c1cccc([N+](=O)[O-])c1 [(2R,3R,4R,5R,6S)-2-(hydroxymethyl)-6-(2-(3-nitrophenyl)allyl)-tetrahydro-2H-pyran-3,4,5-triol]
15 | 0.6 | 0.3 | – | – | C#CCS[C@@H]1O[C@H](CO)[C@@H](O[C@@H]2O[C@H](CO)[C@H](O)[C@H](O)[C@H]2O)[C@H](O)[C@H]1O [(2S,3R,4S,5R,6R)-2-((2R,3S,4R,5R,6S)-4,5-dihydroxy-2-(hydroxymethyl)-6-(prop-2-ynylthio)-tetrahydro-2H-pyran-3-yloxy)-6-(hydroxymethyl)-tetrahydro-2H-pyran-3,4,5-triol]
16 | > 5 | 2.5 | – | – | OC[C@@H]1O[C@H](n2cc(CS[C@@H]3O[C@H](CO)[C@H](O)[C@H](O)[C@H]3O)nn2)[C@@H](O)[C@H](O)[C@@H]1O [(2R,3R,4S,5R,6S)-2-(hydroxymethyl)-6-((1-((2S,3S,4R,5S,6S)-3,4,5-trihydroxy-6-(hydroxymethyl)-tetrahydro-2H-pyran-2-yl)-1H-1,2,3-triazol-4-yl)methylthio)-tetrahydro-2H-pyran-3,4,5-triol]
17 | > 5 | > 5 | – | – | C/C=C/[C@@H]1O[C@H](CO)[C@H](O)[C@H](O)[C@H]1O [(2R,3R,4R,5R,6S,E)-2-(hydroxymethyl)-6-(prop-1-enyl)-tetrahydro-2H-pyran-3,4,5-triol]
